Results as given in ChEMBL document CHEMBL3352311, “Discovery of novel 3-benzylquinazolin-4(3H)-ones as potent vasodilative agents” (Bioorg Med Chem Lett, 2014).
Values belong to the compound of their own block, whether it stands above or below them. The source made the active and inactive calls. The rule behind the calls is not given here.

What was measured:
[1] = Vasodilative activity in isolated Sprague-Dawley rat mesenteric arterial ring assessed as reduction in KCl-induced contraction by wire myograph method; type: functional; settings: Mesenteric artery
Outline: (§1)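 Isolated rat mesenteric arterial rings were precontracted with 60 mM KCl MOPS solution and then exposed to the compound. Relaxation was expressed as pEC50 and Emax (%), given as mean ± deviation. DMSO served as vehicle control and nitrendipine as reference.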

[2] = Vasodilative activity in isolated Sprague-Dawley rat mesenteric arterial ring assessed as reduction in KCl-induced contraction by wire myograph method relative to control; type: functional; settings: Mesenteric artery; outline: as §1
Rattus norvegicus [3] = test: Antihypertensive activity in spontaneously hypertensive rat assessed as reduction in diastolic blood pressure at 2 mg/kg, po measured after 1 hr; type: functional, Artery
Outline: (§2)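 Oral dosing in spontaneously hypertensive rats, n = 8 per group. Vehicle was NMP/PEG400/H2O 1:7:2 at 5 ml/kg, and vehicle alone served as control. DBP and SBP (mmHg) were recorded before dosing (0 h) and 1 h after. The reported value is the reduction from the 0 h reading. Doses tested ranged from 0.5 to 8.0 mg/kg, with nitrendipine 2.0 mg/kg as positive drug.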

Rattus norvegicus [4] = test: Antihypertensive activity in spontaneously hypertensive rat assessed as reduction in systolic blood pressure at 2 mg/kg, po measured after 1 hr; type: functional, Artery; outline: as §2
[5] = Vasodilative activity in isolated Sprague-Dawley rat mesenteric arterial ring assessed as reduction in phenylephrine-induced contraction at 1 to 10 uM pre-incubated for 30 mins before phenylephrine addition by wire myograph method; type: functional; settings: Mesenteric artery
Outline: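 Rat mesenteric artery segments were pretreated with compound at 10^-5 M or 10^-6 M for 30 min. Contraction induced by phenylephrine was then recorded.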

Rattus norvegicus [6] = test: Antihypertensive activity in spontaneously hypertensive rat assessed as reduction in systolic blood pressure at 1 mg/kg, po measured after 1 hr; type: functional, Artery; outline: as §2
Rattus norvegicus [7] = test: Antihypertensive activity in spontaneously hypertensive rat assessed as reduction in systolic blood pressure at 4 mg/kg, po measured after 6 hrs; type: functional, Artery
Outline: (§3)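 Time course in spontaneously hypertensive rats given 4.0 mg/kg orally in NMP/PEG400/H2O 1:7:2 vehicle (5 ml/kg). A vehicle-only group was included. DBP and SBP were followed at successive times after dosing, and the reduction from the pre-dose blood pressure was reported.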

Rattus norvegicus [8] = test: Antihypertensive activity in spontaneously hypertensive rat assessed as reduction in systolic blood pressure at 4 mg/kg, po measured after 1 hr; type: functional, Artery; outline: as §2
Rattus norvegicus [9] = test: Antihypertensive activity in spontaneously hypertensive rat assessed as reduction in systolic blood pressure at 4 mg/kg, po measured after 4 hrs; type: functional, Artery; outline: as §3
Rattus norvegicus [10] = test: Antihypertensive activity in spontaneously hypertensive rat assessed as reduction in diastolic blood pressure at 4 mg/kg, po measured after 4 hrs; type: functional, Artery; outline: as §3
Rattus norvegicus [11] = test: Antihypertensive activity in orally dosed spontaneously hypertensive rat assessed as reduction in systolic blood pressure; type: functional, organism-based; settings: Artery; outline: as §2
Rattus norvegicus [12] = test: Antihypertensive activity in spontaneously hypertensive rat assessed as reduction in systolic blood pressure at 4 mg/kg, po measured after 0.5 hrs; type: functional, Artery; outline: as §3
Rattus norvegicus [13] = test: Antihypertensive activity in spontaneously hypertensive rat assessed as reduction in diastolic blood pressure at 8 mg/kg, po measured after 1 hr; type: functional, Artery; outline: as §2
Rattus norvegicus [14] = test: Antihypertensive activity in spontaneously hypertensive rat assessed as reduction in systolic blood pressure at 4 mg/kg, po measured after 8 hrs; type: functional, Artery; outline: as §3
Rattus norvegicus [15] = test: Antihypertensive activity in spontaneously hypertensive rat assessed as reduction in diastolic blood pressure at 0.5 mg/kg, po measured after 1 hr; type: functional, Artery; outline: as §2
Rattus norvegicus [16] = test: Antihypertensive activity in spontaneously hypertensive rat assessed as reduction in systolic blood pressure at 0.5 mg/kg, po measured after 1 hr; type: functional, Artery; outline: as §2
Rattus norvegicus [17] = test: Antihypertensive activity in spontaneously hypertensive rat assessed as reduction in systolic blood pressure at 4 mg/kg, po measured after 2 hrs; type: functional, Artery; outline: as §3
Rattus norvegicus [18] = test: Antihypertensive activity in spontaneously hypertensive rat assessed as reduction in diastolic blood pressure at 4 mg/kg, po measured after 6 hrs; type: functional, Artery; outline: as §3
Rattus norvegicus [19] = test: Antihypertensive activity in spontaneously hypertensive rat assessed as reduction in diastolic blood pressure at 4 mg/kg, po measured after 1 hr; type: functional, Artery; outline: as §2
Rattus norvegicus [20] = test: Antihypertensive activity in spontaneously hypertensive rat assessed as reduction in diastolic blood pressure at 1 mg/kg, po measured after 1 hr; type: functional, Artery; outline: as §2
Rattus norvegicus [21] = test: Antihypertensive activity in spontaneously hypertensive rat assessed as reduction in diastolic blood pressure at 4 mg/kg, po measured after 0.5 hrs; type: functional, Artery; outline: as §3
Rattus norvegicus [22] = test: Antihypertensive activity in spontaneously hypertensive rat assessed as reduction in systolic blood pressure at 8 mg/kg, po measured after 1 hr; type: functional, Artery; outline: as §2
Rattus norvegicus [23] = test: Antihypertensive activity in orally dosed spontaneously hypertensive rat assessed as reduction in diastolic blood pressure; type: functional, organism-based; settings: Artery; outline: as §2
Rattus norvegicus [24] = test: Antihypertensive activity in spontaneously hypertensive rat assessed as reduction in diastolic blood pressure at 4 mg/kg, po measured after 2 hrs; type: functional, Artery; outline: as §3
Rattus norvegicus [25] = test: Antihypertensive activity in spontaneously hypertensive rat assessed as reduction in diastolic blood pressure at 4 mg/kg, po measured after 8 hrs; type: functional, Artery; outline: as §3

SMILES: O=c1c2cc(Br)ccc2ncn1Cc1ccc(F)cc1
EC50 [1]: 50.1 µM
Emax [2]: 96.4%

SMILES: O=c1c2ccc(Cl)cc2ncn1Cc1ccc(F)cc1
EC50 [1]: 63.1 µM
Emax [2]: 101%

SMILES: CCOC(=O)C1=C(C)NC(C)=C(C(=O)OC)C1c1cccc([N+](=O)[O-])c1 (stereo unspecified) [NITRENDIPINE]
EC50 [1]: 0.00398 µM
Emax [2]: 104%
Activity (Rattus norvegicus [3]): 30 mmHg
Activity (Rattus norvegicus [4]): 51 mmHg

SMILES: COc1cc2ncn(Cc3ccc([N+](=O)[O-])cc3)c(=O)c2cc1OC
EC50 [1]: 63.1 µM
Emax [2]: 86.2%

SMILES: COc1ccc(Cn2cnc3cc(Cl)ccc3c2=O)cc1
EC50 [1]: 50.1 µM
Emax [2]: 97%

SMILES: COc1cc2ncn(Cc3ccc(C#N)cc3)c(=O)c2cc1OC
EC50 [1]: 50.1 µM
Emax [2]: 85.6%

SMILES: COc1cc2ncn(Cc3ccccc3)c(=O)c2cc1OC
EC50 [1]: 39.8 µM
Emax [2]: 98.2%

SMILES: COc1cc2ncn(Cc3ccccc3Cl)c(=O)c2cc1OC
EC50 [1]: 39.8 µM
Emax [2]: 98.3%

SMILES: COc1ccc(-n2cnc3cc(OC)c(OC)cc3c2=O)cc1
EC50 [1]: 63.1 µM
Emax [2]: 96.3%

SMILES: COc1ccc(Cn2cnc3cc(F)ccc3c2=O)cc1
EC50 [1]: 79.4 µM
Emax [2]: 87.7%

SMILES: COc1cc2ncn(Cc3ccc(OCc4ccc(F)cc4)cc3)c(=O)c2cc1OC
EC50 [1]: 100 µM
Emax [2]: 50.3%

SMILES: COc1cc(Cn2cnc3cc(OC)c(OC)cc3c2=O)ccc1O
EC50 [1]: 31.6 µM
Emax [2]: 87.6%

SMILES: COc1ccc(Cn2cnc3cc4c(cc3c2=O)OCO4)cc1
EC50 [1]: 20 µM
Emax [2]: 101%

SMILES: O=c1c2ccc(F)cc2ncn1Cc1ccc(F)cc1
EC50 [1]: 100 µM
Emax [2]: 78.3%

SMILES: COc1cc2ncn(Cc3ccc4c(c3)OCO4)c(=O)c2cc1OC
EC50 [1]: 7.94 µM
Emax [2]: 98.6%

SMILES: COc1cc2ncn(Cc3ccccc3C)c(=O)c2cc1OC
EC50 [1]: 31.6 µM
Emax [2]: 97.3%

SMILES: COc1ccc(Cn2cnc3cc(OC)c(OC)cc3c2=O)cc1
EC50 [1]: 25.1 µM
Emax [2]: 100%

SMILES: COc1cc2ncn(Cc3cc(OC)c(OC)c(OC)c3)c(=O)c2cc1OC
EC50 [1]: 0.501 µM
Emax [2]: 104%

SMILES: COc1cc2ncn(Cc3ccc(F)cc3)c(=O)c2cc1OC
EC50 [1]: 25.1 µM
Emax [2]: 97.8%

Continued, in another order:

EC50 [1]: 12.6 µM
SMILES: COc1cc2ncn(Cc3ccc(OCc4ccc(Cl)cc4Cl)c(OC)c3)c(=O)c2cc1OC
Emax [2]: 97.8%

EC50 [1]: 10 µM
SMILES: COc1cc2ncn(Cc3ccc(OCc4ccc(F)cc4)c(Cl)c3)c(=O)c2cc1OC
Emax [2]: 98.9%

EC50 [1]: 0.251 µM
SMILES: COc1cc2ncn(Cc3ccc(OCc4ccc(F)cc4)c(OC)c3)c(=O)c2cc1OC
Emax [2]: 103%
Activity [5]: Active
Activity (Rattus norvegicus [6]): 28 mmHg
Activity (Rattus norvegicus [7]): 21 mmHg
Activity (Rattus norvegicus [8]): 60 mmHg
Activity (Rattus norvegicus [9]): 36 mmHg
Activity (Rattus norvegicus [10]): 17 mmHg
Activity (Rattus norvegicus [11]): Dose-dependent effect
Activity (Rattus norvegicus [3]): 18 mmHg
Activity (Rattus norvegicus [12]): 46 mmHg
Activity (Rattus norvegicus [4]): 41 mmHg
Activity (Rattus norvegicus [13]): 43 mmHg
Activity (Rattus norvegicus [14]): 2 mmHg
Activity (Rattus norvegicus [15]): 9 mmHg
Activity (Rattus norvegicus [16]): 12 mmHg
Activity (Rattus norvegicus [17]): 42 mmHg
Activity (Rattus norvegicus [18]): 10 mmHg
Activity (Rattus norvegicus [19]): 34 mmHg
Activity (Rattus norvegicus [20]): 15 mmHg
Activity (Rattus norvegicus [21]): 20 mmHg
Activity (Rattus norvegicus [22]): 64 mmHg
Activity (Rattus norvegicus [23]): Dose-dependent effect
Activity (Rattus norvegicus [24]): 23 mmHg
Activity (Rattus norvegicus [25]): 0 mmHg

EC50 [1]: 31.6 µM
SMILES: COc1cc2ncn(Cc3ccc(OC)c(OCc4ccccc4)c3)c(=O)c2cc1OC
Emax [2]: 95%

EC50 [1]: 7.94 µM
SMILES: COc1cc2ncn(Cc3ccc(OCc4ccc(F)cc4)c(F)c3)c(=O)c2cc1OC
Emax [2]: 99.1%

EC50 [1]: 0.631 µM
SMILES: COc1cc2ncn(Cc3ccc(OCc4cccnc4)c(OC)c3)c(=O)c2cc1OC
Emax [2]: 98.4%

EC50 [1]: 20 µM
SMILES: COc1cc2ncn(Cc3ccc(OCc4ccncc4)c(OC)c3)c(=O)c2cc1OC
Emax [2]: 93.5%

EC50 [1]: 1 µM
SMILES: COc1cc2ncn(Cc3ccc(OCc4cccc(F)c4)c(OC)c3)c(=O)c2cc1OC
Emax [2]: 99.6%

EC50 [1]: 3.16 µM
SMILES: COc1ccc(COc2ccc(Cn3cnc4cc(OC)c(OC)cc4c3=O)cc2OC)cc1OC
Emax [2]: 99.7%

EC50 [1]: 0.398 µM
SMILES: COc1cc2ncn(Cc3ccc(OCc4ccccc4)c(OC)c3)c(=O)c2cc1OC
Emax [2]: 103%
Activity [5]: Active
Activity (Rattus norvegicus [8]): 48 mmHg
Activity (Rattus norvegicus [19]): 19 mmHg
